Screening results as filed in PubChem.
Compounds with a hit are over-represented: about 1.9% of the library has one in this group of screens.
TbHK1 inh: T. brucei hexokinase 1 inhibition; recombinant TbHK1, G6PDH-coupled NADH A340; inhibition, % at 10 µM; hit rate 0.11% among 220,000;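 active = inhibition of 50% or more in the single-dose primary screen; inactive = inhibition below 50%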
RanGTP-Imp inh: inhibitors of RanGTP-importin-beta interaction, primary screen, biochemical, FRET, CFP-Ran, YFP-importin-beta, homogeneous. cell-free CFP-Ran/YFP-importin-beta FRET ratio. inhibition, % (no concentration beside the values). hit rate 1.1% among 300,000;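 active = more than half of the replicate wells show a fall in the fluorescence ratio signal beyond about 16%, limit read from the data, passing the limit was not always enough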;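 note: 0% = DMSO wells and 100% = Ran loaded with GDP instead of GTP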
Hck-Nef inh: blocks Nef-activated human Hck kinase | inhibition, % at 20 µM | Recombinant Hck-YEEI plus Nef, Z-Lyte FRET kinase assay | P08631 | hit rate 0.68% among 220,000;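 active = Hck-Nef kinase inhibition above about 50%, limit read from the data; inactive = inhibition below that limit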;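 note: 0% = DMSO with Hck plus Nef and 100% = Hck alone without Nef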
Target sequence (P08631 whole entry, looked up): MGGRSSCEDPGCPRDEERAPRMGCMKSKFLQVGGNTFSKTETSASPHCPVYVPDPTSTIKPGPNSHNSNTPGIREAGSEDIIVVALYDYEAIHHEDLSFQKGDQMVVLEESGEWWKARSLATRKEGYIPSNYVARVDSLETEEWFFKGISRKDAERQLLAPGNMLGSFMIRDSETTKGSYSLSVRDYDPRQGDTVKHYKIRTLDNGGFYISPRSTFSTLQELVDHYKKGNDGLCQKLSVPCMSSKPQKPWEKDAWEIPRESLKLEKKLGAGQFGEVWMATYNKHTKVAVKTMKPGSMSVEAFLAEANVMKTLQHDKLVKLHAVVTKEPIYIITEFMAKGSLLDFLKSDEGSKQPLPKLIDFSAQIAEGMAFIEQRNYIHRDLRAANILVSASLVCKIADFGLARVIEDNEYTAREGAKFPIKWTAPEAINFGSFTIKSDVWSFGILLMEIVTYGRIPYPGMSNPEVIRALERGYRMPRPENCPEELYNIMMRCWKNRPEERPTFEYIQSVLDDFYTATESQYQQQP
Runt-CBFb FRET: blocks binding of human RUNX1 Runt domain to CBFb. Q01196+Q13951. Cerulean-Runt/Venus-CBFb FRET ratio 530/480, 1 h. inhibition, % at 20 µM. hit rate 0.46% among 220,000. AID 1496;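 active = inhibition over about 50% at 20 µM in the single-dose screen, limit read from the data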;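 note: 0% = DMSO wells and 100% = excess unlabeled CBFb competitor control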
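Schedule: protein complex preformed 1 h, compound exposure 1 h, room temperature, dark; test system: Cerulean-labeled Runt domain protein; amount: 100 nM per protein; buffer or medium: Tris 50 mM pH 7.5, KCl, K2SO4, 0.01% BSA; read-out: loss of energy transfer signal; detection: FRET fluorescence; controls: 5 µM unlabeled CBFb as full-inhibition high control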
Runt-SMMHC FRET: blocks binding of human RUNX1 Runt domain to CBFb-SMMHC. AID 1434. inhibition, % at 20 µM. hit rate 0.74% among 220,000. Cerulean-Runt/Venus-CBFb-SMMHC FRET ratio 530/480, 1 h;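 active = mean inhibition across duplicate retests at 20 µM reaching about 50%, limit read from the data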;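 note: 0% = DMSO wells and 100% = wells with excess untagged CBFb-SMMHC; inhibitors lower the FRET ratio by blocking Runt binding to CBFb-SMMHC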
The depositor's hits bear a star.

COc1ccc(C2/C=C\CN(C(=O)c3ccc(C)cc3)[C@H](Cc3ccccc3)C(=O)N2Cc2ccc(F)cc2)cc1 (some centres undefined) was read as TbHK1 inh -8, RanGTP-Imp inh -6, Hck-Nef inh 29, Runt-CBFb FRET 2 and Runt-SMMHC FRET 2.
N#Cc1c(C(F)(F)F)cc(-c2cccs2)nc1SCC(=O)O was read as TbHK1 inh -29, RanGTP-Imp inh 1, Hck-Nef inh 3, Runt-CBFb FRET 1 and Runt-SMMHC FRET -7.
`CCOC(=O)c1c(NC(=O)C2COc3ccccc3O2)sc2c1CCN(Cc1ccccc1)C2` (centres undefined) gave TbHK1 inh -3, RanGTP-Imp inh 90*, Hck-Nef inh 3, Runt-CBFb FRET 49 and Runt-SMMHC FRET 48.
For COc1ccc(-c2noc(CCCc3ccccc3)n2)cc1OC the results were TbHK1 inh -7, RanGTP-Imp inh 26*, Hck-Nef inh 0, Runt-CBFb FRET -4 and Runt-SMMHC FRET -5.
Cc1ccc(C2/C(=C(/O)c3cnn(-c4ccccc4)c3C)C(=O)C(=O)N2CCCN2CCOCC2)o1 (centres undefined) was read as TbHK1 inh -13, RanGTP-Imp inh 4, Hck-Nef inh 20, Runt-CBFb FRET 0 and Runt-SMMHC FRET -4.
For O=C1CCCc2oc3c(c21)CCCC3 the results were TbHK1 inh -5, RanGTP-Imp inh 0, Hck-Nef inh 23, Runt-CBFb FRET -1 and Runt-SMMHC FRET 2.
For N#Cc1c(N)n(CCOC(=O)c2cccc(Br)c2)c2nc3ccccc3nc12 the results were TbHK1 inh -3, RanGTP-Imp inh inconclusive, Hck-Nef inh 1, Runt-CBFb FRET 26 and Runt-SMMHC FRET 51*.
`CC(C)(C)C(=O)Nc1sc2c(c1C#N)CCN(Cc1ccccc1)C2` gave RanGTP-Imp inh 150*.
`CCNc1nc(SCC(N)=O)nc2sc3c(c12)CCN(C)C3` gave RanGTP-Imp inh 48*.
Screening N=c1c(C(=O)NC2CCCCC2)cc2c(=O)n3ccccc3nc2n1Cc1ccc(F)cc1 returned RanGTP-Imp inh 159*.
For CCCn1nc(C(=O)Nc2nc3ccccc3[nH]2)c2ccccc2c1=O the results were TbHK1 inh 32, RanGTP-Imp inh 0, Hck-Nef inh -1, Runt-CBFb FRET -5 and Runt-SMMHC FRET 3.
`COc1ccc2cc(-c3ccccc3)c(=O)oc2c1` gave RanGTP-Imp inh 3.
For Cc1nnc2sc(-c3ccc(NC(=O)c4ccc(-c5ccc(Cl)cc5Cl)o4)cc3)nn12 the results were TbHK1 inh -39, RanGTP-Imp inh inconclusive and Hck-Nef inh 87*.
Cc1cccc(NC(=O)CN2C(=O)S/C(=C\c3ccc(O)c([N+](=O)[O-])c3)C2=O)c1 was read as TbHK1 inh 3, RanGTP-Imp inh -7, Hck-Nef inh 61*, Runt-CBFb FRET -8 and Runt-SMMHC FRET 0.
CCN1CC2=C(OC(N)=C(C#N)C2c2ccccc2)/C(=C\c2ccccc2)C1 (centres undefined) was read as TbHK1 inh -9, RanGTP-Imp inh 21*, Hck-Nef inh -9, Runt-CBFb FRET 4 and Runt-SMMHC FRET 1.
Screening NC(=O)CC(NC(=O)Cc1ccc(Cl)cc1)c1ccc(NC2CC3CCC2C3)c([N+](=O)[O-])c1 (centres undefined) returned RanGTP-Imp inh -2.
Screening O=c1oc2c3c4c(cc2c2c1CCC2)OCCN4CCC3 returned TbHK1 inh -1, Hck-Nef inh 97*, Runt-CBFb FRET 83* and Runt-SMMHC FRET 53*.
`COC(=O)[C@H]1[C@H](c2ccccc2)[C@H](C(=O)OC)O[C@H]1c1ccccc1` gave RanGTP-Imp inh 5.
Screening Cc1cccc(NC(=O)CSCC(=O)N(CCC(C)C)c2c(N)n(Cc3ccccc3)c(=O)[nH]c2=O)c1 returned RanGTP-Imp inh -4.
For C/C(=N\NC(=O)c1ccncc1)c1cc2ccccc2oc1=O the results were TbHK1 inh -14, RanGTP-Imp inh 5, Hck-Nef inh 3, Runt-CBFb FRET -1 and Runt-SMMHC FRET -2.
`CN(C(=O)CSc1nnc(-c2ccncc2)n1Cc1ccccc1)C1CCS(=O)(=O)C1` (centres undefined) gave TbHK1 inh 4, RanGTP-Imp inh -2, Hck-Nef inh 18, Runt-CBFb FRET -2 and Runt-SMMHC FRET 2.
Screening COc1ccc(OC)c(C2C3=C(CCCC3=O)Nc3nnnn32)c1 (centres undefined) returned TbHK1 inh -23, RanGTP-Imp inh 8, Hck-Nef inh 0, Runt-CBFb FRET -1 and Runt-SMMHC FRET 2.
`COc1ccc2c(C=Nc3c(C)n(C)n(-c4ccccc4)c3=O)c(O)n(Cc3ccco3)c(=O)c2c1` gave TbHK1 inh -11, RanGTP-Imp inh 20*, Hck-Nef inh 1, Runt-CBFb FRET -10 and Runt-SMMHC FRET -140.
Screening Cc1cc(C)c(S(=O)(=O)N(C)CC(=O)NCCCn2ccnc2)c(C)c1 returned RanGTP-Imp inh -3.
